Measured values from ChEMBL document CHEMBL1629636, “In vitro susceptibility of Borrelia spielmanii to antimicrobial agents commonly used for treatment of Lyme disease” (2009).

Experiments:
[1] = Antimicrobial activity against Borrelia spielmanii A14S after 72 hrs by colorimetric assay; type: functional; settings: Borreliella spielmanii
In short: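 Low-passage isolates (10 to 20 passages) grown in BSK medium were tested in microtiter trays precoated with lyophilized antimicrobials. MIC was read colorimetrically after 72 h. Independent experiments were run on three different days, and the MIC reported is the median of the three.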

Borrelia spielmanii [2] = assay: Antimicrobial activity against Borrelia spielmanii isolate PC-Eq17 after 120 hrs by colorimetric assay; type: functional; settings: Borreliella spielmanii, isolate PC-Eq17, 120 h
Borrelia spielmanii [3] = assay: Antimicrobial activity against Borrelia spielmanii isolate PJes after 72 hrs by colorimetric assay; type: functional; settings: Borreliella spielmanii
In short: (§1)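 Tested in microtiter trays preloaded with lyophilized antibiotics; clinical isolates were low-passage (10 to 20 passages). MIC was read by colorimetric assay after 72 h. MBC was defined as 100% killing in liquid medium at 72 h: aliquots from vials showing no growth were diluted 1:1,000 in BSK and checked for regrowth after 3 weeks of subculture. Values are medians of three independent experiments on separate days.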

Borrelia spielmanii [4] = assay: Antimicrobial activity against Borrelia spielmanii isolate PHap after 72 hrs by colorimetric assay; type: functional; settings: Borreliella spielmanii; in short: as §1
Borrelia garinii [5] = assay: Antimicrobial activity against Borrelia garinii isolate PSth after 72 hrs by colorimetric assay; type: functional; settings: Borreliella garinii; in short: as §1
Borrelia spielmanii [6] = assay: Antimicrobial activity against Borrelia spielmanii isolate PC-Eq17 assessed as reduction in bacterial count at 2 ug/ml after 72 hrs; type: functional, Borreliella spielmanii; design: scale not given: the % may be the effect or the level left
In short: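 Time-kill assay: the isolate was exposed to ceftriaxone for up to 120 h. Growth was followed by conventional counts of morphologically intact motile cells and compared with a drug-free growth control. Values are means of two independent experiments run on different days.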

Borrelia afzelii [7] = assay: Antimicrobial activity against Borrelia afzelii isolate G1039 after 72 hrs by colorimetric assay; type: functional; settings: Borreliella afzelii, isolate G1039, 72 h; in short: as §1
Borrelia spielmanii [8] = assay: Antimicrobial activity against Borrelia spielmanii isolate PMew after 72 hrs by colorimetric assay; type: functional; settings: Borreliella spielmanii; in short: as §1
Borrelia spielmanii [9] = assay: Antimicrobial activity against Borrelia spielmanii isolate PAnz after 72 hrs by colorimetric assay; type: functional; settings: Borreliella spielmanii; in short: as §1
Borrelia spielmanii [10] = assay: Antimicrobial activity against Borrelia spielmanii isolate PMai after 72 hrs by colorimetric assay; type: functional; settings: Borreliella spielmanii; in short: as §1
Borrelia garinii [11] = assay: Antimicrobial activity against Borrelia garinii isolate M2094 after 72 hrs by colorimetric assay; type: functional; settings: Borreliella garinii, isolate M2094, 72 h; in short: as §1
Borrelia garinii [12] = assay: Antimicrobial activity against Borrelia garinii isolate G1 after 72 hrs by colorimetric assay; type: functional; settings: Borreliella garinii, isolate G1, 72 h; in short: as §1
Borrelia spielmanii [13] = assay: Antimicrobial activity against Borrelia spielmanii isolate PC-Eq17 after 72 hrs by colorimetric assay; type: functional; settings: Borreliella spielmanii, isolate PC-Eq17, 72 h; in short: as §1
Borrelia afzelii [14] = assay: Antimicrobial activity against Borrelia afzelii isolate G600 after 72 hrs by colorimetric assay; type: functional; settings: Borreliella afzelii, isolate G600, 72 h; in short: as §1
Borrelia spielmanii [15] = assay: Antimicrobial activity against Borrelia spielmanii isolate TIsar2 after 72 hrs by colorimetric assay; type: functional; settings: Borreliella spielmanii, isolate TIsar2, 72 h; in short: as §1
Borrelia spielmanii [16] = assay: Antimicrobial activity against Borrelia spielmanii isolate PSig2 after 72 hrs by colorimetric assay; type: functional; settings: Borreliella spielmanii, isolate PSig2, 72 h; in short: as §1
Borrelia spielmanii [17] = assay: Antimicrobial activity against Borrelia spielmanii isolate TIsar3 after 72 hrs by colorimetric assay; type: functional; settings: Borreliella spielmanii, isolate TIsar3, 72 h; in short: as §1
Borrelia burgdorferi = assay: Antimicrobial activity against Borrelia burgdorferi isolate LW2 after 72 hrs by colorimetric assay; type: functional; settings: Borreliella burgdorferi, isolate LW2, 72 h; in short: as §1
[18] = Antimicrobial activity against Borrelia burgdorferi B31 after 72 hrs by colorimetric assay; type: functional; settings: Borreliella burgdorferi; in short: as §1
Borrelia afzelii [19] = assay: Antimicrobial activity against Borrelia afzelii isolate FEM1 after 72 hrs by colorimetric assay; type: functional; settings: Borreliella afzelii, isolate FEM1, 72 h; in short: as §1
Borrelia = assay: Antimicrobial activity against Borrelia clinical isolate after 72 hrs by colorimetric assay; type: functional; settings: for MIC90: Borrelia, 72 h; in short: as §1
Staphylococcus aureus = assay: Antimicrobial activity against Staphylococcus aureus ATCC 29213 after 72 hrs by colorimetric assay; type: functional; settings: ATCC 29213, 72 h
In short: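 Quality-control MIC followed the CLSI method with two changes: BSK medium was used, and the antibiotic-medium preparation was preincubated for 48 h before testing. Tests were run on three different days, and the MIC reported is the median of the three.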

CO/N=C(\C(=O)N[C@@H]1C(=O)N2C(C(=O)O)=C(CSc3nc(=O)c(O)nn3C)CS[C@H]12)c1csc(N)n1 [CEFTRIAXONE]
0.0312 µg/mL: MIC [1] | MIC (Borrelia spielmanii [3]) | MIC (Borrelia garinii [5]) | MIC (Borrelia afzelii [7]) | MIC (Borrelia garinii [11]) | MIC (Borrelia garinii [12]) | MIC (Borrelia spielmanii [13]) | MIC (Borrelia spielmanii [16]) | MIC (Borrelia burgdorferi) | MIC [18]
0.0625 µg/mL: MIC (Borrelia spielmanii [4]) | MIC (Borrelia spielmanii [10]) | MIC (Borrelia afzelii [14]) | MIC (Borrelia spielmanii [17]) | MIC (Borrelia afzelii [19]) | MIC90 (Borrelia)
0.0156 µg/mL: MIC (Borrelia spielmanii [9]) | MIC (Borrelia spielmanii [15])
99.9%: Activity (Borrelia spielmanii [6])
1 µg/mL: MBC (Borrelia spielmanii [9]) | MBC (Borrelia spielmanii [16])
0.5 µg/mL: MBC [1] | MBC (Borrelia afzelii [7]) | MBC (Borrelia afzelii [14]) | MBC (Borrelia spielmanii [15]) | MBC (Borrelia spielmanii [17])
0.125 µg/mL: MIC (Borrelia spielmanii [8])
4 µg/mL: MBC (Borrelia spielmanii [8]) | MBC (Borrelia spielmanii [10]) | MBC (Borrelia burgdorferi) | MBC90 (Borrelia) | MIC (Staphylococcus aureus)
2 µg/mL: MBC (Borrelia spielmanii [2]) | MBC (Borrelia spielmanii [3]) | MBC (Borrelia spielmanii [4]) | MBC (Borrelia garinii [5]) | MBC (Borrelia garinii [11]) | MBC (Borrelia garinii [12]) | MBC (Borrelia spielmanii [13]) | MBC [18] | MBC (Borrelia afzelii [19])

CO/N=C(\C(=O)N[C@@H]1C(=O)N2C(C(=O)O)=C(COC(N)=O)CS[C@H]12)c1ccco1 [CEFUROXIME]
8 µg/mL: MBC [1] | MBC (Borrelia spielmanii [3]) | MBC (Borrelia afzelii [7]) | MBC (Borrelia spielmanii [10]) | MBC (Borrelia spielmanii [16]) | MBC (Borrelia burgdorferi)
> 8 µg/mL: MBC (Borrelia spielmanii [4]) | MBC (Borrelia garinii [5]) | MBC (Borrelia spielmanii [8]) | MBC (Borrelia spielmanii [9]) | MBC (Borrelia garinii [11]) | MBC (Borrelia garinii [12]) | MBC (Borrelia spielmanii [13]) | MBC [18] | MBC (Borrelia afzelii [19])
4 µg/mL: MBC (Borrelia afzelii [14]) | MBC (Borrelia spielmanii [17])
>8 µg/mL: MBC90 (Borrelia)
2 µg/mL: MBC (Borrelia spielmanii [15]) | MIC (Staphylococcus aureus)
0.125 µg/mL: MIC [1] | MIC (Borrelia spielmanii [3]) | MIC (Borrelia garinii [5]) | MIC (Borrelia afzelii [7]) | MIC (Borrelia spielmanii [8]) | MIC (Borrelia spielmanii [9]) | MIC (Borrelia spielmanii [10]) | MIC (Borrelia garinii [11]) | MIC (Borrelia garinii [12]) | MIC (Borrelia spielmanii [13]) | MIC (Borrelia spielmanii [15]) | MIC (Borrelia spielmanii [16]) | MIC (Borrelia burgdorferi) | MIC [18]
0.5 µg/mL: MIC (Borrelia spielmanii [17]) | MIC (Borrelia afzelii [19])
0.25 µg/mL: MIC (Borrelia spielmanii [4]) | MIC (Borrelia afzelii [14]) | MIC90 (Borrelia)
